Experimental data gathered from unrelated publications.
Compare with care: the assays were run in different laboratories.
XDH: Xanthine dehydrogenase/oxidase (XDH, Bos taurus, UniProt P80457)
NT5E: 5'-nucleotidase (NT5E, Homo sapiens, UniProt P21589)
PDGFRA: Platelet-derived growth factor receptor alpha (PDGFRA, Homo sapiens, UniProt P16234)
MAP4K5: Mitogen-activated protein kinase kinase kinase kinase 5 (MAP4K5, Homo sapiens, UniProt Q9Y4K4)

Compound	target	test	conditions	quantity	result
NC/C(=C\F)COc1cccc(Cn2c(=S)[nH]c(=O)c3[nH]cnc32)c1	Lactoperoxidase (LPO, Bos taurus, UniProt P80025)	enzyme activity, inhibitor	20 µM	remaining activity	14.2%
CC(=O)ON=C1C=CC(=C(C#N)c2ccccc2)C=C1	Dual specificity tyrosine-phosphorylation-regulated kinase 1A (Dyrk1a, Rattus norvegicus, UniProt Q63470)	enzyme activity, inhibitor, ADP detection	20 µM	activity vs control	101%
COc1ccc2oc(-c3ccc4nc(N)oc4c3)c/c(=N\c3ccccc3NC(=O)CCN)c2c1	Platelet-derived growth factor receptor alpha (PDGFRA, Homo sapiens, UniProt P16234, D842V)	enzyme activity, inhibitor	1 µM	remaining activity	91%
Oc1ncnc2[nH]ncc12	XDH	enzyme activity, inhibitor	250 µg/mL	inhibition	99.3%
Cc1cc(C)c(C#N)c(SCC(=O)Nc2cccnc2)n1	NT5E	enzyme activity, inhibitor	10 µM	inhibition	5%
C#Cc1cnc(Nc2ccnc(CO)c2)nc1Nc1ccccc1S(C)(=O)=NC#N (stereo not drawn)	PDGFRA	cell-free assay	1 µM	remaining signal	58%
C1=C/COCc2cc(ccc2OCCN2CCCC2)Nc2nccc(n2)-c2cccc(c2)COC/1	MAP4K5	binding	0.1 µM	remaining binding	90%
COC(=O)c1ccc(NC(=O)c2sc3nc(-c4ccccc4)cc(C(F)(F)F)c3c2N)cc1	NT5E	enzyme activity, inhibitor, HPLC	10 µM	inhibition	94%
CC(C)(O)c1coc(S(=O)(=O)NC(=O)c2cc3ccccc3n2Cc2ccc(Br)c3ccccc23)c1	XDH	enzyme activity, inhibitor, absorbance	10 µM	inhibition	1.21%
Cc1cc(C)c(C#N)c(SC=CC(=O)Nc2ccon2)n1	NT5E	enzyme activity, inhibitor	10 µM	inhibition	34%
O=C(NS(=O)(=O)c1ccccc1)c1cc2ccccc2n1Cc1ccc(Br)c2ccccc12	XDH	enzyme activity, inhibitor, absorbance	10 µM	inhibition	20.3%
COCCOCCOCCNC(=O)CSc1nc(-c2ccccc2)cc(C(F)(F)F)c1C#N	NT5E	enzyme activity, inhibitor	10 µM	inhibition	-20%
N#Cc1ccc(NC(=O)Nc2ccccc2)cc1	PDGFRA	cell-free assay, competition with immobilised ligand	25 µM	remaining binding	92%
Cc1cc(C)c(C#N)c(SCC(=O)Nc2ccon2)n1	NT5E	enzyme activity, inhibitor	10 µM	inhibition	3%
CCCCC(=O)Nc1ccc(-c2ccc3ncn(CCC)c(=O)c3c2)cn1	MAP4K5	binding, competition with immobilised ligand	0.5 µM	remaining binding	92%
